Results of several laboratories.
Target: Inhibitor of nuclear factor kappa-B kinase subunit epsilon (IKBKE, Homo sapiens, UniProt Q14164)
Residues used in one study (Q14164 1-716): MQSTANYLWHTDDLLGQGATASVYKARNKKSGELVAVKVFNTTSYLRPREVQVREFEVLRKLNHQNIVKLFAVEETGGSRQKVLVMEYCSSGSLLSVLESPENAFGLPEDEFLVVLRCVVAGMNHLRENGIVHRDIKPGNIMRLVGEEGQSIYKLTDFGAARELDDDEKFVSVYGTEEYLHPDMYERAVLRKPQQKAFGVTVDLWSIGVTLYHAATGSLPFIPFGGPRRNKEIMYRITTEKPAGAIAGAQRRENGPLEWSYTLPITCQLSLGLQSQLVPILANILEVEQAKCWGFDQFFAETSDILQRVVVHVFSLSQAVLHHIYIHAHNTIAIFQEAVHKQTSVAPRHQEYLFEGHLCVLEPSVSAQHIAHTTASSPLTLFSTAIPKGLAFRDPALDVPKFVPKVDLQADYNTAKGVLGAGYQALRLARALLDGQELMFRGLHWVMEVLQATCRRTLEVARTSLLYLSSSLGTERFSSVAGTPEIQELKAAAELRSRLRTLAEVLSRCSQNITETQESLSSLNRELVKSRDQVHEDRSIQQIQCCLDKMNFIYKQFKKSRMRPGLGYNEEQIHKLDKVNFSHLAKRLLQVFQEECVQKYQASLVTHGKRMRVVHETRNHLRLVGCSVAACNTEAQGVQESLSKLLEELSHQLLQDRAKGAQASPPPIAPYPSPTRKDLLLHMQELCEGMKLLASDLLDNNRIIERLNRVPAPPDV

CN(C)CC#Cc1ccc(OCCCc2sc(N3CCc4cccc(C(=O)Nc5nc6ccccc6s5)c4C3)nc2C(=O)O)c(F)c1  remaining binding (cell-free assay, competition with immobilised ligand; 1 µM): 100%
COc1cnc(Nc2cccc(S(N)(=O)=O)c2)nc1N1CCN(c2ccccc2)C(=O)C1  remaining binding (binding, competition with immobilised ligand; 1 µM): 50%
O=C(Nc1c[nH]nc1C(=O)NC1CCNCC1)c1cc(F)cc(F)c1  remaining binding (binding, competition with immobilised ligand; 1 µM): 100%
CCC(=O)N[C@@H]1CC[C@H](C(=O)N(C)c2ccc(-c3nc4ccccc4o3)cc2)C1  remaining binding (cell-free assay, competition with immobilised ligand; 1 µM): 60%
O=C(c1ccc(Nc2ncc(Cl)c(-c3ccc(Cl)s3)n2)cc1)N1CCC(N2CCCC2)CC1  remaining binding (binding, competition with immobilised ligand; 1 µM): 7.7%
C[C@@H]1CCN(c2nccc(-c3cnn4ncccc34)n2)C1  remaining binding (binding; 1 µM): 82%
CO[C@H]1CC[C@H](CNc2ccc(S(=O)(=O)NC(=O)c3ccc(N4CCN(CC5=C(c6ccc(Cl)cc6)CC(C)(C)CC5)CC4)cc3Oc3cnc4[nH]ccc4c3)cc2[N+](=O)[O-])CC1  remaining binding (cell-free assay, competition with immobilised ligand; 1 µM): 100%
Nc1ncc2c(n1)-c1c([nH]c3ccc(C#CC4CC4)cc13)CCCC2  remaining binding (binding, competition with immobilised ligand; 1 µM): 83%
O=C(c1ccc(Nc2nccc(-c3cc4ccccc4s3)n2)cc1)N1CCC(N2CCCC2)CC1  remaining binding (binding, competition with immobilised ligand; 1 µM): 31%
CN(C)c1nccc(-c2cnn3ncccc23)n1  remaining binding (binding; 1 µM): 89%
CC(C)(O)c1cncc(-c2nc3ccc(F)cc3n2C2CC2)c1  remaining binding (cell-free assay, competition with immobilised ligand; 1 µM): 100%
F[C@@H]1CCN(c2nccc(-c3cnn4ncccc34)n2)C1  remaining binding (binding; 1 µM): 100%
Nc1cnc(N2CCc3cc(S(=O)(=O)Nc4c(F)cc(Cl)cc4F)cc(N4CCCC4=O)c32)nc1  remaining binding (cell-free assay, competition with immobilised ligand; 1 µM): 95%
N[C@H]1CCN(c2nccc(-c3cnn4ncccc34)n2)C1  remaining binding (binding; 1 µM): 91%
COc1ncc2cc3ccccc3nc2c1C#N  remaining binding (cell-free assay, competition with immobilised ligand; 5 µM): 97%
CCN1CCN(Cc2ccc(C(=O)Nc3ccc(C)c(Oc4ccc5c(c4)CC(=O)N5)c3)cc2C(F)(F)F)CC1  remaining binding (binding, competition with immobilised ligand; 1 µM): 100%
Cc1cc(C)c(-n2ccn3nc(-c4cccnc4)cc23)cc1NC(=O)c1cc(C#N)cc(S(F)(F)(F)(F)F)c1  remaining binding (cell-free assay, competition with immobilised ligand; 0.1 µM): 59.9%
CC1CCCN1c1nccc(-c2cnn3ncccc23)n1 (stereo not drawn)  remaining binding (binding; 1 µM): 100%
CNC(=O)[C@@H]1CC[C@@H](n2c(-c3ccc4cnccc4c3)nc3ccc(C(=O)NCc4cccc(C(N)=O)c4)cc32)C1  remaining binding (binding, competition with immobilised ligand; 1 µM): 98%
CN(C)c1nccc(-c2cnc3ncccn23)n1  remaining binding (binding; 1 µM): 100%
O=C(c1ccc(Nc2ncc(Cl)c(-c3cc4ccccc4s3)n2)cc1)N1CCC(N2CCCC2)CC1  remaining binding (binding, competition with immobilised ligand; 1 µM): 21%
